Results of several laboratories.
Lines come from different studies, so protocols differ.
Target: MAP kinase-interacting serine/threonine-protein kinase 2 (MKNK2, Homo sapiens, UniProt Q9HBH9)

For `O=C(NCC1CCOCC1)c1n[nH]cc1NC(=O)c1c(F)cccc1F`, the remaining binding was 100% (binding; competition with immobilised ligand; 1 µM).
The remaining binding of `CN(c1ccnc(CNc2nc(Nc3ccc4c(c3)CC(=O)N4)ncc2C(F)(F)F)n1)S(C)(=O)=O` is reported as 91% (cell-free assay; competition with immobilised ligand; 1 µM).
With `CN(C)c1nccc(-c2cnn3ncccc23)n1` the remaining binding was 28% (binding; 1 µM).
For `CCCOc1ccc([C@H]2[C@H](C(=O)O)[C@@H](c3ccc4c(c3)OCO4)CN2CC(=O)Nc2c(CC)cccc2CC)cc1`, the remaining binding was 74% (cell-free assay; competition with immobilised ligand; 1 µM).
For `O=C(c1ccc(Nc2ncc(Cl)c(-c3cc4ccccc4s3)n2)cc1)N1CCC(N2CCCC2)CC1`, the remaining binding was 6.9% (binding; competition with immobilised ligand; 1 µM).
The remaining binding of `CN(CCCC(F)(F)F)c1nccc(-c2cnn3ncccc23)n1` is reported as 35% (binding; 1 µM).
The remaining binding of `CNC(=O)c1ccc(Nc2ncc(C(F)(F)F)c(NCc3nccnc3N(C)S(C)(=O)=O)n2)cc1` is reported as 100% (cell-free assay; competition with immobilised ligand; 0.1 µM).
`CCN1CCN(Cc2ccc(C(=O)Nc3ccc(C)c(Oc4ccc5c(c4)CC(=O)N5)c3)cc2C(F)(F)F)CC1` gave a remaining binding of 95% (binding; competition with immobilised ligand; 1 µM).
`CCC(=O)N[C@@H]1CC[C@H](C(=O)N(C)c2ccc(-c3nc4ccccc4o3)cc2)C1` gave a remaining binding of 100% (cell-free assay; competition with immobilised ligand; 1 µM).
`O=C(NCCCN1CCOCC1)c1ccc(Nc2ncc(Cl)c(-c3ccc(Cl)s3)n2)cc1` gave a remaining binding of 55% (binding; competition with immobilised ligand; 1 µM).
The remaining binding of `COc1ccnn2ncc(-c3ccnc(N(C)C)n3)c12` is reported as 78% (binding; 1 µM).
With `C[C@@H]1CN(c2ccc3ncc(-c4ccc5[nH]nc(C6CC6)c5c4)n3n2)C[C@H](C)O1` the remaining binding was 75% (binding; competition with immobilised ligand; 50 nM).
With `C[C@@H]1CCN(c2nccc(-c3cnn4ncccc34)n2)C1` the remaining binding was 11% (binding; 1 µM).
The remaining binding of `Cc1cnc(Nc2ccc(C(=O)N3CCC(N4CCCC4)CC3)cc2)nc1-c1cc2ccccc2s1` is reported as 5.4% (binding; competition with immobilised ligand; 1 µM).
`CNC(=O)[C@@H]1CC[C@@H](n2c(-c3ccc4cnccc4c3)nc3ccc(C(=O)NCc4cccc(C(N)=O)c4)cc32)C1` has a remaining binding of 100% (binding; competition with immobilised ligand; 1 µM).
The remaining binding of `N[C@H]1CCN(c2nccc(-c3cnn4ncccc34)n2)C1` is reported as 21% (binding; 1 µM).
With `CN(C(=O)c1ccccc1)c1cc(N(C)c2ccc3c(c2)CCc2ccc(C(=O)NCCN4CCOCC4)cc2C3=O)ccc1F` the remaining binding was 100% (cell-free assay; competition with immobilised ligand; 1 µM).
`COc1cc(C(=O)N2CCC(N3CCN(C)CC3)CC2)ccc1Nc1ncc2c(n1)N(C)c1ccccc1C(=O)N2C` has a remaining binding of 1.2% (binding; competition with immobilised ligand; 10 µM).
`N#Cc1ccccc1CSc1nnc2c(n1)[nH]c1ccccc12` gave a remaining binding of 95% (binding; competition with immobilised ligand; 10 µM).
`CNCc1ccccc1-c1csc([C@H](C)Nc2nc(C)nc3cc(OC)c(OC)cc23)c1` gave a remaining binding of 71% (cell-free assay; competition with immobilised ligand; 1 µM).
`C[C@@H](c1ccc(-n2cnc3c(N)ncnc32)cc1)N1CCc2nn(C)c(Cc3ccccc3)c2C1=O` gave a remaining binding of 62% (binding; competition with immobilised ligand; 0.1 µM).
For `Cc1cnn2ncc(-c3ccnc(N(C)C)n3)c2c1`, the remaining binding was 49% (binding; 1 µM).
`CC(C)(C)c1ccc(-c2nc(CBr)nn2-c2cccc(O)c2)cc1` has a remaining binding of 62% (cell-free assay; competition with immobilised ligand; 10 µM).
For `CN(c1nccc(-c2cnn3ncccc23)n1)C1CC1`, the remaining binding was 77% (binding; 1 µM).
`O=C(O)c1cc(-c2ccc(C3CCNCC3)cc2)c2ccc(-c3ccc(C(F)(F)F)cc3)cc2c1` has a remaining binding of 100% (cell-free assay; competition with immobilised ligand; 1 µM).
The remaining binding of `C=CC(=O)N1CCC(C(=O)NCC(=O)N2CCN(c3nc(-c4cnc(N)nc4C(F)F)nc(N4CCOCC4)n3)CC2)CC1` is reported as 100% (binding; competition with immobilised ligand; 1 µM).
